Assay results: PMC12215001 (Scientific Reports, 2025)

Columns and labels:
[1] = tested on: N/P(14) cells (cisplatin-resistant subline of NTUB1); experiment: SRB assay, cell growth inhibition; type: cell-based
Outline: (§1)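 Cell lines: NTUB1 and N/P(14) in RPMI 1640, J82 in EMEM, and J82R (J82 adapted stepwise to 10 µM cisplatin); all in 10% FBS at 37 °C, 5% CO2, passage <10, mycoplasma-tested. SV-HUC-1 was grown in F12K. Cells were treated 48 h in 96-well plates, then TCA-fixed (10%) and stained with 0.4% SRB. After 1% acetic acid washes, dye was dissolved in 10 mM Tris base and read at 515 nm. GI50 = concentration giving 50% growth inhibition.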

[2] = tested on: J82R cells (cisplatin-resistant subline of J82); experiment: SRB assay, cell growth inhibition; type: cell-based; conditions: 48 h
Outline: as §1

[3] = tested on: SV-HUC-1 cells (normal uroepithelial); experiment: SRB assay, cell growth inhibition; type: cell-based; conditions: SV-HUC1, 48 h
Outline: as §1

[4] = molecular target: CK2α (Homo sapiens, UniProt P68400); experiment: In vitro CK2α kinase activity assay; type: biochemical; conditions: 10-dose, threefold serial dilution starting at 100 µM, 10 µM ATP
Sequence of CK2α (P68400 whole entry): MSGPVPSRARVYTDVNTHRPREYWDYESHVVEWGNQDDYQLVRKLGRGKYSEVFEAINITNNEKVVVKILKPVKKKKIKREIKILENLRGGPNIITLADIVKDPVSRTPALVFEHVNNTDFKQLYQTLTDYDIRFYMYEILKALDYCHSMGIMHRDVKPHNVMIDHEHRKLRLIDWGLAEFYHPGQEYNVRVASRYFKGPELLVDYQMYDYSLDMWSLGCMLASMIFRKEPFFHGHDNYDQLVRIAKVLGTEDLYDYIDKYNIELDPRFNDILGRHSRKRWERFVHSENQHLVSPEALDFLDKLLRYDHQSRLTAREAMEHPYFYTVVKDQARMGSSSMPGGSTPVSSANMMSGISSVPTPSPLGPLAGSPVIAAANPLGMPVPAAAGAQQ

[5] = tested on: N/P(14) cells; experiment: SRB assay, combination index; type: cell-based; conditions: 48 h, CI below one indicates synergism
Outline: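 N/P(14) cells got doxorubicin or mitomycin C, with or without test compound, for 48 h. Growth was measured by SRB staining: TCA fixation, 1% acetic acid wash, Tris solubilization, absorbance at 515 nm. Combination index was computed from the combined dose–effect data; CI < 1 taken as synergism.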

[6] = tested on: N/P(14) cells; experiment: Western blot analysis; type: cell-based
Outline: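 N/P(14) cells were treated two ways: a concentration series for 24–48 h, or 10 µM for 6–48 h. Lysis was in SDS buffer, followed by SDS-PAGE and PVDF blotting. Probes: caspases, PARP, a CK2 substrate consensus (pS/pT)DXE antibody, and phospho-Akt (S129)/Akt and phospho-XRCC1. Bands were normalized to GAPDH as fold of control. Mean±S.D., n = 3, one-way ANOVA with Dunnett.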

[7] = tested on: N/P(14) cells; experiment: Cell cycle analysis, propidium iodide staining and flow cytometry; type: cell-based; conditions: 24-48 h, time- and concentration-dependent
[8] = tested on: N/P(14) cells; experiment: RT-qPCR and Western blot of base excision repair genes; type: cell-based; conditions: 5 µM, 24 h (RT-qPCR)
Outline: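 For mRNA, cells got 5 µM test compound for 24 h. RNA was taken by TRIzol with 1-bromo-3-chloropropane phase separation and isopropanol precipitation, reverse-transcribed, then run by green-dye qPCR with gene-specific primers (n = 3, unpaired two-tailed t-test). Protein levels were read by western blot, with band densities normalized to GAPDH.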

[9] = tested on: J82R cells; experiment: Western blot analysis; type: cell-based; conditions: 24-48 h
Outline: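 J82R cells got the indicated test compound concentrations for 24–48 h. Proteins were extracted in SDS lysis buffer, run on SDS-PAGE, transferred to PVDF, and probed for caspase-3, -8, -9 and PARP. Band densities were normalized to GAPDH and expressed as fold of untreated control. Mean±S.D., n = 3–4, one-way ANOVA with Dunnett's test.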

[10] = tested on: NTUB1 cells; experiment: SRB assay, cell growth inhibition; type: cell-based; conditions: 48 h
Outline: as §1

[11] = tested on: J82 cells; experiment: SRB assay, cell growth inhibition; type: cell-based; conditions: 48 h
Outline: as §1

## O=c1cc(-c2ccc(Oc3c(O)cc4oc(-c5ccc(O)cc5)cc(=O)c4c3O)cc2)oc2cc(O)cc(O)c12 [Hinokiflavone]
[1]; NTUB1, 48 h
  GI50: 1.48 µM
[2]
  GI50: 0.98 µM
[3]
  GI50: 4.09 µM
[4]
  CK2α kinase activity: inhibited CK2α activity in a concentration-dependent manner
[5]; HNK with doxorubicin
  combination index (CI): below 1
[5]; HNK with mitomycin C
  combination index (CI): below 1
[6]; 24-48 h
  cleavage of caspase-3, caspase-8, caspase-9, and PARP: enhanced
[6]; 24 h and 48 h, concentration-dependent
  phosphorylation of the CK2 substrate consensus sequence ((pS/pT)DXE): suppressed
[7]
  accumulation of cells in the sub-G1 phase: significantly increased
[8]
  mRNA and protein levels of MUTYH, OGG1, and XRCC1: reduced
[9]
  cleavage of caspase-3, caspase-8, caspase-9, and PARP: enhanced

## O=C(O)c1ccc2c(c1)nc(Nc1cccc(Cl)c1)c1ccncc12 [CX-4945, reference compound]
[6]; 24 h
  PARP cleavage: increased
[6]; 24 h, concentration-dependent
  phosphorylation of the downstream targets Akt and XRCC1: decreased

## N.N.[Cl][Pt][Cl] [cisplatin, reference compound]
[10]
  GI50: 7.89 µM
[1]; N/P(14) cells, 48 h, SRB assay
  GI50: 47.4 µM
[11]
  GI50: 2580 nM
[2]; J82R cells, SRB assay
  GI50: 9.47 µM
